According to ChEMBL document CHEMBL1157851, “Design and synthesis of novel 3,4-disubstituted pyrazoles for nanomedicine applications against malignant gliomas” (Eur J Med Chem, 2010):

Test: Cytotoxicity against human U87MG cells after 24 hrs by MTT assay
Type: functional, cell-based, U-87MG ATCC
Conditions: U-87 MG
In short: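 U87MG human glioblastoma cells were grown in EMEM with 10% FBS and 1% penicillin–streptomycin at 37 °C under humidified 5% CO₂, then seeded at 2 × 10³ cells/well. At about 50% confluence, cells were exposed to compounds at various concentrations (10 mmol/L DMSO stocks; DMSO control) for 24 h. MTT was then added for 3 h at 37 °C, formazan was dissolved in DMSO, and A540 was read. IC50 values are means of three experiments.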

Structure (SMILES)	IC50 [µM]
COc1ccccc1C(=O)Nc1cn(-c2ccccc2)nc1-c1ccccc1	81
Cn1cc(NC(=O)CCCCCCCCCCCN)c(-c2ccccn2)n1	90
Cn1cc(NC(=O)CCCCCCCCCCO)c(-c2ccccn2)n1	> 150
COc1ccccc1C(=O)Nc1cn(C)nc1-c1ccccn1	130
CCCCCCCCCCCC(=O)Nc1cn(C)nc1-c1ccccn1	> 150
C[C@H](N)C(=O)Nc1cn(C)nc1-c1ccccn1	> 150
Cn1cc(NC(=O)CCCCCCCCCCS)c(-c2ccccn2)n1	> 150
O=C(CCCCCCCCCCO)Nc1cn(-c2ccccc2)nc1-c1ccccc1	> 150
Cn1cc(NC(=O)c2ccccc2)c(-c2ccccn2)n1	> 150
CCCCCCCCCCCC(=O)Nc1cn(-c2ccccc2)nc1-c1ccccc1	81
C[C@H](N)C(=O)Nc1cn(-c2ccccc2)nc1-c1ccccc1	> 150
O=C(CCCCCCCCCCS)Nc1cn(-c2ccccc2)nc1-c1ccccc1	90
NCCCCCCCCCCCC(=O)Nc1cn(-c2ccccc2)nc1-c1ccccc1	77
O=C(Nc1cn(-c2ccccc2)nc1-c1ccccc1)c1ccccc1	> 150
